Results from ChEMBL document CHEMBL5724801, “EUbOPEN Chemogenomics Library - Multiplex” (2024).
“And” between values parts separate entries of the source, which are not always exact repeats. Identical values can stand only once.

Tested on: HEK-293T
Assay: Multiplex assay against HEK293T
Assay type: toxicity, cell-based
Details: human
Outline: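 Live cells were stained at seeding with Hoechst33342, BioTracker Green Microtubule Cytoskeleton Dye, MitoTracker Red and Annexin V Alexa Fluor 680, then imaged on a CQ1 microscope at 37°C and 5% CO2 after compound addition. CellPathfinder machine-learning gating split cells into Hoechst high-intensity objects or normal cells. Normal cells were split into healthy, pyknosed or fragmented nuclei, and pyknosed cells into mitotic or apoptotic. Tubulin, mitochondrial-mass and membrane-permeability phenotypes are per cents of healthy-nucleus cells.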

[1] = 12 h, 1 µM, compound concentration 1 uM
[2] = 12 h, 10 µM, compound concentration 10 uM
[3] = 24 h, 1 µM, compound concentration 1 uM
[4] = 24 h, 10 µM, compound concentration 10 uM
[5] = 48 h, 1 µM, compound concentration 1 uM
[6] = 48 h, 10 µM, compound concentration 10 uM

CN1CCN(c2nc3cc(C(F)(F)F)ccc3n3cccc23)CC1.O=C(O)/C=C\C(=O)O.O=C(O)/C=C\C(=O)O
Population Apoptotic (%) [1]: 37% and 53% | Population Fragmented Nuclei (%) [1]: 5% and 8% | Population Healthy Nuclei (%) [1]: 80% and 77% | Population Hoechst High Intensity Objects (%) [1]: 10% and 5% | Population Membrane Permeable-Phenotype (%) [1]: 0% | Population Mitochondria Different-Phenotype (%) [1]: 48% and 76% | Population Mitotic Cells (%) [1]: 62% and 46% | Population Normal (%) [1]: 89% and 94% | Population Pyknosed Nuclei (%) [1]: 13% and 14% | Population Tubulin-Different-Phenotype (%) [1]: 33% and 35% | Total Cell Count [1]: 438 and 332 | Population Apoptotic (%) [2]: 68% and 64% | Population Fragmented Nuclei (%) [2]: 7% and 5% | Population Healthy Nuclei (%) [2]: 76% | Population Hoechst High Intensity Objects (%) [2]: 14% and 9% | Population Membrane Permeable-Phenotype (%) [2]: 0% | Population Mitochondria Different-Phenotype (%) [2]: 73% and 89% | Population Mitotic Cells (%) [2]: 31% and 35% | Population Normal (%) [2]: 85% and 90% | Population Pyknosed Nuclei (%) [2]: 15% and 18% | Population Tubulin-Different-Phenotype (%) [2]: 64% and 66% | Total Cell Count [2]: 396 and 286 | Population Apoptotic (%) [3]: 33% and 54% | Population Fragmented Nuclei (%) [3]: 9% and 6% | Population Healthy Nuclei (%) [3]: 81% and 83% | Population Hoechst High Intensity Objects (%) [3]: 6% | Population Membrane Permeable-Phenotype (%) [3]: 1% and 0% | Population Mitochondria Different-Phenotype (%) [3]: 30% and 50% | Population Mitotic Cells (%) [3]: 66% and 45% | Population Normal (%) [3]: 93% | Population Pyknosed Nuclei (%) [3]: 9% and 10% | Population Tubulin-Different-Phenotype (%) [3]: 24% and 25% | Total Cell Count [3]: 557 and 390 | Population Apoptotic (%) [4]: 41% and 63% | Population Fragmented Nuclei (%) [4]: 8% and 10% | Population Healthy Nuclei (%) [4]: 77% and 78% | Population Hoechst High Intensity Objects (%) [4]: 9% and 7% | Population Membrane Permeable-Phenotype (%) [4]: 0% | Population Mitochondria Different-Phenotype (%) [4]: 65% and 79% | Population Mitotic Cells (%) [4]: 58% and 36% | Population Normal (%) [4]: 90% and 92% | Population Pyknosed Nuclei (%) [4]: 13% and 10% | Population Tubulin-Different-Phenotype (%) [4]: 62% and 58% | Total Cell Count [4]: 490 and 378 | Population Apoptotic (%) [5]: 20% and 37% | Population Fragmented Nuclei (%) [5]: 13% | Population Healthy Nuclei (%) [5]: 78% and 79% | Population Hoechst High Intensity Objects (%) [5]: 3% and 5% | Population Membrane Permeable-Phenotype (%) [5]: 2% and 0% | Population Mitochondria Different-Phenotype (%) [5]: 17% and 42% | Population Mitotic Cells (%) [5]: 79% and 62% | Population Normal (%) [5]: 96% and 94% | Population Pyknosed Nuclei (%) [5]: 7% | Population Tubulin-Different-Phenotype (%) [5]: 17% and 21% | Total Cell Count [5]: 915 and 535 | Population Apoptotic (%) [6]: 50% and 52% | Population Fragmented Nuclei (%) [6]: 15% and 11% | Population Healthy Nuclei (%) [6]: 75% and 77% | Population Hoechst High Intensity Objects (%) [6]: 10% and 12% | Population Membrane Permeable-Phenotype (%) [6]: 2% and 0% | Population Mitochondria Different-Phenotype (%) [6]: 41% and 65% | Population Mitotic Cells (%) [6]: 50% and 47% | Population Normal (%) [6]: 89% and 87% | Population Pyknosed Nuclei (%) [6]: 8% and 10% | Population Tubulin-Different-Phenotype (%) [6]: 44% and 56% | Total Cell Count [6]: 672 and 472
